Screening data: PubChem BioAssay, several laboratories
Shown are actives, neighbours in structure and some others; about 4.1% of the full set was active somewhere.
KCNK3 block – human KCNK3 channel inhibitors, primary screen, CHO cells, FluxOR thallium flux, B-score; Potassium channel subfamily K member 3 (Homo sapiens), O14649; FluxOR fluorescence; hits give low values; B-score at 10 µM; 340,000 compounds, 0.84% hits; AID 602410, 2012;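 active = B-score under library mean minus 4 SD, starting fluorescence ratio at most library mean plus 5 SD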;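 also: more negative B-score means stronger inhibition of thallium flux through KCNK3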
Cl transport mod – KCC2 cotransporter modulators, thallium flux, primary screen, cell-based, HEK293 KCC2, FluoZin-2 fluorescence, MLSMR | Solute carrier family 12 member 5 (Homo sapiens), Q9H2X9 | KCC2 cells, thallium flux FluoZin-2 fluorescence | B-score of Tl+ flux slope (higher = more flux/activation; lower = inhibition) at 10 µM | 190,000 compounds, 2.2% hits | AID 1456, 2008;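 active = thallium flux slope and its plate-corrected score both differing from the plate sample mean at a set confidence after two filtering rounds, in either direction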;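 also: slope of fluorescence scaled to starting intensity during 10 to 20 s after thallium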
KCNK9 inh – KCNK9 potassium channel inhibitors, primary screen, HEK293 cells, thallium flux. FluxOR thallium flux fluorescence; hits give low values. B-score at 10 µM. 310,000 compounds, 1.2% hits. AID 488922, 2010;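 active = ratio B-score over 3 SD below the library mean, with starting fluorescence within 5 SD of its mean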;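 also: negative B-score means less thallium flux so channel inhibition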
Target sequence (Q9NPC2 whole entry, looked up): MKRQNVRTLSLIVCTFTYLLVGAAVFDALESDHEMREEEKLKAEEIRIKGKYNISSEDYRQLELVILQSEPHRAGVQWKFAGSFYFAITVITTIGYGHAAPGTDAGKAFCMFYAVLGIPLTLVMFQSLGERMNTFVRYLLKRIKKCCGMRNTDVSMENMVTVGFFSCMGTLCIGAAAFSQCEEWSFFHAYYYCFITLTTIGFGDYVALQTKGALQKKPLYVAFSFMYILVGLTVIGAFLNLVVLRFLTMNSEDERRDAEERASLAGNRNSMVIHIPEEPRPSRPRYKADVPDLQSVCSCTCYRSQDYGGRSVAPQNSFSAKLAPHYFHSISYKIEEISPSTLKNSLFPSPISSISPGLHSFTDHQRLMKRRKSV
KCNQ1 pot – potentiators or activators of KCNQ1 channel, primary screen, cell-based, thallium flux, high-throughput; Potassium voltage-gated channel subfamily KQT member 1 (Homo sapiens), P51787; CHO-K1 KCNQ1, thallium flux FluxOR fluorescence; hits give high values; B-score at 10 µM; 310,000 compounds, 0.35% hits;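 active = fluorescence ratio B-score, a plate-corrected score, at least three library SD, with initial intensity B-score within 5 SD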
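assay system = CHO-K1 cells stably expressing KCNQ1 | medium = assay buffer, equal DMSO in all wells | timing = 37 °C overnight plating, 90-min dark dye load, 20-min compound pretreatment | measured by = kinetic FluxOR thallium fluorescence, 10-s 1-Hz baseline, 110-s post-stimulus read | measure = fluorescence change relative to baseline, converted to B score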
KCNQ1 block – inhibitors of human KCNQ1 channel, primary screen, cell-based, thallium flux, high-throughput; Potassium voltage-gated channel subfamily KQT member 1 (Homo sapiens), P51787; B-score at 10 µM; 310,000 compounds, 1.3% hits; CHO-K1 KCNQ1, FluxOR thallium flux fluorescence; hits give high values;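 active = compounds whose thallium flux B-score, printed positive for inhibition, exceeds three library SD while starting fluorescence stays within three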;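 also: channel opened by potassium depolarization with thallium stimulus after 20 min compound exposure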
hERG rescue – hERG rescue from dofetilide block, primary screen, cell-based, CHO-hERG, FluxOR thallium flux, dofetilide IC70 | Voltage-gated inwardly rectifying potassium channel KCNH2 (Homo sapiens), Q12809 | dofetilide IC70 present | activation (rescue from dofetilide block), less the hit threshold, % at 10 µM | 310,000 compounds, 0.51% hits | AID 1511, 2009;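 active = activation above the mean of controls blocked by dofetilide plus 5 SD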;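 also: thallium influx through hERG after potassium depolarization seen as dye fluorescence rise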
KCNK3 confirm – retest of human KCNK3 channel inhibitors, confirmation, CHO cells, FluxOR thallium flux, triplicate; shares compounds with KCNK3 block; FluxOR fluorescence; 0% buffer, 100% carvedilol maximal block; ratio percent of control, % at 10 µM; 2,400 compounds, 99% hits; AID 651638, 2012;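 active = ratio percent of control, averaged over triplicates, above buffer control mean plus 5 SD, cut at about 64% in these data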;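 also: ratio is the fluorescence rise from min to max over baseline after thallium stimulus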
KCNK3 noninduced – thallium flux inhibition in non-induced cells, primary screen, counter-screen for KCNK3 inhibitor project, cell-based, non-induced KCNK3 line, FluxOR thallium, triplicate; shares compounds with KCNK3 block; non-induced KCNK3 parental cells; hits give low values; thallium flux ratio (lower = more inhibition) at 10 µM; 2,400 compounds, 40% hits;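 active = thallium flux ratio, averaged over three wells, more than 5 SD below the buffer control mean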;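 also: host cells are CHO cells without KCNK3 induction; ratio is peak minus trough fluorescence over baseline then normalized to buffer controls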
Active calls of the source: *; i = inactive; . = no result shown.

SMILES	KCNK3 block	Cl transport mod	KCNK9 inh	KCNQ1 pot	KCNQ1 block	hERG rescue	KCNK3 confirm	KCNK3 noninduced
CC(=O)Nc1cccc(NC(=O)c2ccccc2OCc2ccccc2)c1	-10*	.	i	i	i	-9	111*	i
COc1ccc(/C(C)=N/NS(=O)(=O)c2cc(C)ccc2C)c(OC)c1	-10*	-0.14	i	i	i	-8	97*	i
CC/C(Cc1ccccc1)=N\NC(=O)c1cc(C)oc1C	i	-0.16	i	i	i	2	.	.
COc1ccc(OC)c(NC(=S)N2c3ccccc3CC2C)c1 (stereo not drawn)	-9.1*	.	i	i	i	-8	105*	i
Cn1cnnc1Sc1ccc(/C=C(\CC(=O)O)c2nc3ccccc3s2)cc1[N+](=O)[O-]	i	-1.5	i	i	i	-7	.	.
COCC(=O)/C=C1\Sc2ccccc2N1C	i	0.13	i	i	i	-3	.	.
CC1=C(C(=O)Nc2cccc(C(=O)NC(C)c3ccccc3)c2)SCCO1 (stereo not drawn)	-8.9*	.	i	i	i	-13	76*	i
CNc1ccc(Br)cc(C(=O)/C=C/c2ccc(Cl)cc2Cl)c1=O	-9.7*	.	i	i	10*	-18	117*	0.12*
CC(=O)Nc1ccccc1NC(=O)C/C(C)=N/NC(=O)c1cccnc1	i	.	i	i	i	-7	.	.
COc1ccccc1CN(C)CC(=O)Nc1ccccc1-c1ccccc1	-8.8*	-0.12	i	i	i	-22	116*	0.14*
CCOc1ccc(-c2nnc(SCC(=O)N3CCCC3)o2)cc1	i	.	i	i	i	-7	.	.
CCC(C(=O)NCCC1=CCCCC1)n1nc(C)c2c(C)n(-c3ccccc3)nc2c1=O (stereo not drawn)	-8.8*	.	i	i	i	-9	89*	i
Cc1nn2c(NCCCn3ccnc3)cc(C(C)C)nc2c1-c1ccccc1	-12*	-0.057	i	i	i	-19	115*	0.14*
O=C(Nc1ccccc1N1CCN(C(=O)c2ccc(Cl)cc2)CC1)c1cc2ccccc2o1	-12*	.	i	i	i	-6	121*	0.14*
CC(=O)c1cccc(NC(=S)N2CCN(S(=O)(=O)c3ccccc3)CC2)c1	i	.	i	i	i	-8	.	.
COc1ccccc1C(=O)NCCC(=O)N1CCCC(C(F)(F)F)C1 (stereo not drawn)	-9.5*	.	i	i	i	0	77*	i
CC(C)C(NC(=O)c1ccccc1)C(=O)OCc1cc([N+](=O)[O-])cc2c1OCOC2 (stereo not drawn)	i	0.049	i	i	i	-8	.	.
COC(=O)c1ccccc1NC(=O)N1CCN(c2ccc(F)cc2)CC1	-11*	0.55	i	i	i	-20	112*	i
Cc1cc2oc(=O)cc(CN(C)Cc3ccccc3F)c2cc1Cl	-12*	.	i	i	i	-7	118*	0.14*
COc1ccccc1/C=N/NC(=O)c1cccc(NC(=O)c2ccccc2Cl)c1	-9.5*	-2.6	-7.1*	i	i	-17	100*	i
CCOC(=O)Nc1cc(C)ccc1OC	i	0.85	i	i	i	-7	.	.
Cc1ccc(/C(N)=N/OC(=O)c2cccc(Cn3cc(C(F)(F)F)ccc3=O)c2)cc1	i	-2.9	i	i	i	-5	.	.
CC1CCN(C(=O)Nc2cccc(NC(=O)N3CCC(C)CC3)c2)CC1	-9*	0.0028	i	i	i	1	112*	i
COc1ccccc1-n1c(SCC(=O)Nc2ccccc2F)nc2[nH]ncc2c1=O	-9.6*	1.8	i	i	i	-14	114*	i
Cc1ccc(NC(=S)NCCSc2ccc(Cl)cc2)cc1	i	1.9	i	i	i	-3	.	.
SMILES	KCNK3 block	Cl transport mod	KCNK9 inh	KCNQ1 pot	KCNQ1 block	hERG rescue	KCNK3 confirm	KCNK3 noninduced
CCOc1ccc(S(=O)(=O)Nc2ccccc2C(=O)NCc2ccco2)cc1	i	-1.4	i	i	i	-5	.	.
Oc1ccc(NC(=S)N=Nc2c(O)[nH]c3ccccc23)cc1	i	-1.7	i	i	i	-11	.	.
Cc1ccc(CN2CCN(/N=C/c3cc(Br)ccc3F)CC2)cc1	i	.	i	i	i	-2	.	.
COc1ccc(OC)c(C2=NS(=O)(=O)N(C)C(C(=O)NCc3cccs3)=C2)c1	i	.	i	i	i	-10	.	.
O=[N+]([O-])c1cccc(CSc2ncnc3ccccc23)c1	-9.6*	-1.5	i	i	i	-14	84*	i
O=C(c1ccc2ccccc2c1)N1CCN(S(=O)(=O)/C=C/c2ccccc2)CC1	-9.1*	.	i	i	i	-10	96*	i
CCOc1cc(C(=S)N2CCOCC2)ccc1OC(=O)c1ccccc1	-8.9*	.	i	i	i	-8	92*	i
N#Cc1sc2nc(-c3cccs3)cc(-c3ccc(Cl)cc3)c2c1N	-14*	0.56	-7*	i	i	-11	132*	i
O=C(Nc1ccnn1C1CCN(C(=O)c2ccc(F)c(Cl)c2)CC1)C1CC1	i	.	i	i	i	-6	.	.
COc1ccc(CCN(Cc2nc(-c3ccccc3)no2)Cc2nc(-c3ccccc3)no2)cc1OC	-9.2*	.	i	i	i	-7	92*	i
CCc1cc(CN2CCOCC2)c(NC(=O)c2ccccc2)s1	-9.3*	-0.52	i	i	i	-13	102*	i
CCCCCCNCc1ccc(Br)cc1	-9.7*	0.0026	i	i	i	-6	77*	i
